Bioassay records deposited in PubChem BioAssay by several laboratories.
XBP1 UPR activ: adaptive UPR (XBP1) activation | CHO-XBP1 luciferase reporter, IRE1-XBP1 UPR activation, luminescence; percent of tunicamycin response, DMSO as zero | activation, % at 20 µM | 330,000 compounds, 0.33% hits;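 active = versus positive control, 20 µM dose yields 30% or more activation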;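 note: 100% = tunicamycin at 10 µg/mL and 0% = DMSO only wells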
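assay system = CHO-XBP1 luciferase reporter cells | amount = 1000 cells/well | buffer or medium = F12 plus 10% FBS | compound dosing = single point, 20 µM final compound, 1% DMSO | incubation = 16-18 h cell attachment at 37 °C, then 6 h compound exposure | detection = Steady-Glo luminescence read | controls = tunicamycin 10 µg/mL and vehicle-only wells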
CHOP inh: blocks CHOP induction under ER stress; 220,000 compounds, 3.8% hits; CHO-K1 CHOP-promoter luciferase, tunicamycin-induced, 15-18 h; AID 2732; inhibition, % at 10 µM;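 active = compounds that reduced the stress-induced luciferase reporter signal by more than about 70% of percent inhibition, limit read from the data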;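 note: 0% = tunicamycin plus vehicle and 100% = wells without tunicamycin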
UPR CHOP act: apoptotic UPR (CHOP) activation. 330,000 compounds, 0.34% hits. activation, % at 10 µM. CHO-CHOP luciferase reporter, luminescence; percent of tunicamycin response over DMSO baseline;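 active = at 10 µM dose, activation of 40% or more, normalized to positive control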;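 note: 100% = tunicamycin at 10 µg/mL and 0% = DMSO alone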
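System: CHO-CHOP luciferase reporter cell line | Buffer or medium: F12 medium containing 10% fetal bovine serum | Doses: One dose, 10 µM in 0.5% DMSO | Times: 6 h compound exposure at 37 °C after overnight seeding | Signal: Luciferase luminescence | Read-out: % activation vs tunicamycin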
PvdQ acylase: P. aeruginosa PvdQ acylase inhibition | AID 488965 | purified PvdQ acylase, fluorescence plate reader | inhibition, % at 10 µM | 340,000 compounds, 0.063% hits; in the data active = inhibition above about 30%, passing the limit was not always enough;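 note: 0% = vehicle neutral wells and 100% = reference inhibitor wells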
CHOP UPR conf: apoptotic UPR (CHOP) activation, confirmed | shares compounds with UPR CHOP act | CHO-CHOP cells, CHOP-luciferase reporter luminescence; percent of tunicamycin response, DMSO as zero | activation, % at 10 µM | 1,000 compounds, 64% hits | AID 463112; in the data active = activation above about 33%;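 note: 0% = DMSO wells and 100% = tunicamycin 10 µg/mL wells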
* hit, by the source's call; x = not tested or not shown. Shown is part of a subset that was picked to be rich in hits.

SMILES	XBP1 UPR activ	CHOP inh	UPR CHOP act	PvdQ acylase	CHOP UPR conf
C=CCc1cccc(/C=N/NC(=O)c2ccccc2OC)c1O	3	-37	127*	-2	2
CCOc1cc(C2c3c(-c4ccccc4)n[nH]c3C(=O)N2c2ccc(C(=O)O)cc2)ccc1O (centres undefined)	-5	18	45*	-9	1
Cc1nnc(NC(=O)C2CCN(S(=O)(=O)c3cc([N+](=O)[O-])ccc3Cl)CC2)o1	2	x	-2	10	x
COC(=O)c1ccc(N2CCN(S(=O)(=O)c3ccc(Br)cc3)CC2)c([N+](=O)[O-])c1	0	54	4	2	x
CCOC(=O)c1ccc(N=C2C(=S)N(c3ccc(C(=O)OCC)cc3)C(=N)N2/N=C/c2ccccc2)cc1	10	43	53*	6	37*
Cn1c(SCC(=O)NCC2CCCO2)ncc(C(=O)Nc2ccc(Cl)cc2)c1=O (centres undefined)	5	x	158*	-9	138*
O=C(/C(=C/c1ccc(Cl)cc1)c1nc2ccccc2[nH]1)c1cccs1	-5	-127	87*	12	85*
COc1cccc(N=Nc2ccc(O)c3ncccc23)c1	7	x	107*	-3	86*
CCOC(=O)C1=C(N)N2C(=O)C(C)SC2=C(C(=O)OCC)C1c1ccccc1 (centres undefined)	-3	22	-2	-12	x
O=C(CCC(=O)N1CCN(S(=O)(=O)c2ccc([N+](=O)[O-])cc2)CC1)N1CCOCC1	2	x	-1	-18	x
CC(OC(=O)c1c[nH]c2ccccc12)C(=O)N1CCCC1 (centres undefined)	-1	x	90*	-15	-1
Cc1ccccc1Oc1nc(-c2ccccn2)nc2ccccc12	18	4	49*	-11	8
CCCCCCCCOC(=O)c1cc([N+](=O)[O-])c(Sc2ncnc3nc[nH]c23)c([N+](=O)[O-])c1	x	x	x	-20	x
CSc1nnc(NC(=O)c2nc(S(=O)(=O)Cc3ccccc3)ncc2Cl)s1	-8	x	56*	-5	61*
COc1cccc(N=Nc2ccc3cccnc3c2O)c1	4	x	127*	-15	86*
C/C(=N\NC(=O)COc1ccccc1-c1ccccc1)c1ccccn1	1	37	105*	-5	205*
Cc1ccc(NC(=O)CN(C)C(=O)c2cccc(S(=O)(=O)NCc3ccccc3)c2)cc1	-3	x	0	2	x
CC(=O)N(C)Cc1ccc(C(=O)CCl)cc1	-8	105*	94*	-16	2
COc1cc(OC)c(NC2=CC(=O)C(=O)c3ccccc32)cc1Cl	20	x	53*	-8	18
COc1cc(C(Nc2ccccn2)c2ccc3ccc(C)nc3c2O)cc(OC)c1O (centres undefined)	1	x	263*	-14	251*
O=c1oc(-c2ccc(O)c(O)c2)cc2cccc(O)c12	19	x	54*	-4	9
CCCC(=O)Nc1cc(Cl)ccc1C	-1	9	0	12	x
Cc1ccc(CC2SC(N=C(N)N)=NC2=O)cc1 (centres undefined)	0	x	2	-1	x
COc1nc(N)nc(NC(=O)c2cccs2)c1N=O	-1	x	70*	-15	62*
COc1ccc(C2OC34CCCCC3C(C#N)(C#N)C2(C#N)C(=N)O4)cc1 (centres undefined)	-7	7	54*	-8	35*
SMILES	XBP1 UPR activ	CHOP inh	UPR CHOP act	PvdQ acylase	CHOP UPR conf
N#C/C(=C\c1ccco1)C(=O)Nn1cnnc1	1	21	-1	20	x
CCCn1c(CN2CCN(C(=O)OCC)CC2)nc2cc(NC(C)=O)ccc21	1	x	2	-6	x
O=C(Nc1ccc2nc(-c3ccccc3)[nH]c2c1)c1ccco1	6	-16	2	-10	x
Cc1cc(C(=O)c2ccc(C(C)(C)C)cc2)c(NC(=O)CCl)s1	6	31	50*	8	94*
CCOc1ccc(N/C(SCc2cccc([N+](=O)[O-])c2)=C(/C#N)C(N)=O)cc1	1	62	0	-3	x
CCNC(=S)N1CCC(C(N)=O)CC1	-4	-9	-1	-16	x
COCCN1CSC(=S)N(Cc2ccco2)C1	4	-191	91*	-12	53*
CCOc1ccc2nc3cc(NCc4ccc(OC)cc4)ccc3c(N)c2c1	4	x	71*	-13	1
